Results published in ChEMBL document CHEMBL4316593 (Eur J Med Chem, 2019).
Active and inactive are the calls of the source. The rule behind the calls is not given here.

Key:
[1] = Inhibition of RTK/PI3K/AKT/mTOR signaling in human U87 cells assessed as down regulation of CHST3 gene expression at cytotoxic IC50 measured after 48 hrs relative to control; assay type: cell-based; details: U-87MG ATCC
How it was run: (§1)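 U87 cells grown in MEM with 10% FBS at 37°C, 5% CO2. Cells exposed to IC50 of test compound for 48 hrs, alongside untreated and cisplatin controls, each condition in triplicate. RNA isolated and profiled; differential expression called with DESeq2 (q-value < 0.05, fold change > 1.5), fold change versus untreated.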

[2] = Inhibition of RTK/PI3K/AKT/mTOR signaling in human U87 cells assessed as up regulation of RHOA gene expression at cytotoxic IC50 measured after 48 hrs relative to control; assay type: cell-based; details: U-87MG ATCC
How it was run: (§2)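 Cells were exposed for 48hrs at 37°C in humidified 5% CO₂ to the compound at its previously determined IC₅₀, with Cisplatin at its IC₅₀ and an untreated negative control alongside. Each condition was run in triplicate. RNA was isolated from all samples by the same protocol. Genes were called differentially expressed by DESeq2 at q-value < 0.05 and fold change > 1.5.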

[3] = Inhibition of RTK/PI3K/AKT/mTOR signaling in human U87 cells assessed as down regulation of HELLS gene expression at cytotoxic IC50 measured after 48 hrs relative to control; assay type: cell-based; details: U-87MG ATCC; how it was run: as §1
[4] = Inhibition of RTK/PI3K/AKT/mTOR signaling in human U87 cells assessed as up regulation of NARS gene expression at cytotoxic IC50 measured after 48 hrs relative to control; assay type: cell-based; details: U-87MG ATCC; how it was run: as §2
[5] = Inhibition of RTK/PI3K/AKT/mTOR signaling in human U87 cells assessed as up regulation of KDM5B gene expression at cytotoxic IC50 measured after 48 hrs relative to control; assay type: cell-based; details: U-87MG ATCC; how it was run: as §2
[6] = Inhibition of RTK/PI3K/AKT/mTOR signaling in human U87 cells assessed as up regulation of NFATC4 gene expression at cytotoxic IC50 measured after 48 hrs relative to control; assay type: cell-based; details: U-87MG ATCC; how it was run: as §2
[7] = Inhibition of RTK/PI3K/AKT/mTOR signaling in human U87 cells assessed as up regulation of ADP ribosylation factor like GTPase 6 interacting protein 5 gene expression at cytotoxic IC50 measured after 48 hrs relative to control; assay type: cell-based; details: U-87MG ATCC; how it was run: as §2
[8] = tested on: U-87 MG; assay: Induction of DNA damage in human U87 cells assessed as change in PLK3 gene expression at cytotoxic IC50 measured after 48 hrs […] relative to control; assay type: functional, U-87MG ATCC
How it was run: (§3)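 U87 expression profiling. Cells incubated 48hrs at 37°C, 5% CO₂ with the IC₅₀ concentration, alongside a cisplatin and an untreated control, in triplicate. RNA was isolated by one common protocol and profiled. DEGs were called with DESeq2 (q < 0.05, fold change > 1.5) and expressed as fold change versus untreated.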

[9] = Inhibition of RTK/PI3K/AKT/mTOR signaling in human U87 cells assessed as up regulation of Rab acceptor 1 gene expression at cytotoxic IC50 measured after 48 hrs relative to control; assay type: cell-based; details: U-87MG ATCC
How it was run: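 U87 cells were exposed for 48 hrs at 37°C under 5% CO₂, with cisplatin and untreated controls, all in triplicate. RNA was isolated by the same protocol for every sample and expression profiled from mapped reads. Differential expression against untreated cells was called in DESeq2 (q-value < 0.05, fold change > 1.5).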

[10] = Inhibition of RTK/PI3K/AKT/mTOR signaling in human U87 cells assessed as up regulation of basic transcription factor 3 like 4 gene expression at cytotoxic IC50 measured after 48 hrs relative to control; assay type: cell-based; details: U-87MG ATCC
[11] = tested on: U-87 MG; assay: Cell cycle arrest in human U87 cells assessed as change in CDK4 gene expression at cytotoxic IC50 measured after 48 hrs […] relative to control; assay type: functional, U-87MG ATCC; how it was run: as §3
[12] = tested on: U-87 MG; assay: Induction of apoptosis in human U87 cells assessed as change in ITPR2 gene expression at cytotoxic IC50 measured after 48 hrs […] relative to control; assay type: functional, U-87MG ATCC; how it was run: as §1
[13] = Inhibition of RTK/PI3K/AKT/mTOR signaling in human U87 cells assessed as down regulation of RFC4 gene expression at cytotoxic IC50 measured after 48 hrs relative to control; assay type: cell-based; details: U-87MG ATCC; how it was run: as §2
[14] = tested on: U-87 MG; assay: Induction of DNA damage in human U87 cells assessed as change in TRIAP1 gene expression at cytotoxic IC50 measured after 48 hrs […] relative to control; assay type: functional, U-87MG ATCC; how it was run: as §1
[15] = tested on: LN-229; assay: Cell cycle arrest in human LN229 cells assessed as increase in accumulation at G1-phase at cytotoxic IC50 measured after 48 hrs by propidium iodide staining based fluorescence cell imaging analysis; assay type: functional
How it was run: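 Cell cycle by PI staining. Cells seeded at 1×10^6 and grown overnight at 37°C, 5% CO₂, then exposed for 48hrs at their IC₅₀ concentration, with DMSO and cisplatin controls. Cells were trypsinized, washed in cold PBS and fixed in 70% ethanol at 4°C for 30 min. They were stained with PI in Triton X-100/RNase for 15 min at 37°C and imaged by fluorescence microscopy. Reported as mean ± S.E.M of triplicates.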

[16] = Inhibition of RTK/PI3K/AKT/mTOR signaling in human U87 cells assessed as down regulation of USP47 gene expression at cytotoxic IC50 measured after 48 hrs relative to control; assay type: cell-based; details: U-87MG ATCC; how it was run: as §2
[17] = Inhibition of RTK/PI3K/AKT/mTOR signaling in human U87 cells assessed as up regulation of MORC family CW-type zinc finger 2 gene expression at cytotoxic IC50 measured after 48 hrs relative to control; assay type: cell-based; details: U-87MG ATCC; how it was run: as §2
[18] = Inhibition of RTK/PI3K/AKT/mTOR signaling in human U87 cells assessed as up regulation of AGRN gene expression at cytotoxic IC50 measured after 48 hrs relative to control; assay type: cell-based; details: U-87MG ATCC; how it was run: as §2
[19] = Inhibition of RTK/PI3K/AKT/mTOR signaling in human U87 cells assessed as up regulation of EPS8 like 2 gene expression at cytotoxic IC50 measured after 48 hrs relative to control; assay type: cell-based; details: U-87MG ATCC; how it was run: as §2
[20] = tested on: U-87 MG; assay: Induction of DNA damage in human U87 cells assessed as change in BRCA1 gene expression at cytotoxic IC50 measured after 48 hrs […] relative to control; assay type: functional, U-87MG ATCC; how it was run: as §3
[21] = tested on: MEF; assay: Cytotoxicity against MEF assessed as cell death at 100 uM measured after 48 hrs by trypan blue dye-based cell counting analysis; details: mouse
[22] = tested on: LN-229; assay: Cytotoxicity against human LN229 cells assessed as reduction in cell proliferation up to 200 uM by trypan blue dye-based cell counting analysis; assay type: functional; details: TDE = time-dependent effect
[23] = Inhibition of RTK/PI3K/AKT/mTOR signaling in human U87 cells assessed as down regulation of PHIP gene expression at cytotoxic IC50 measured after 48 hrs relative to control; assay type: cell-based; details: U-87MG ATCC; how it was run: as §2
[24] = Inhibition of RTK/PI3K/AKT/mTOR signaling in human U87 cells assessed as up regulation of erythrocyte membrane protein band 4.1 gene expression at cytotoxic IC50 measured after 48 hrs relative to control; assay type: cell-based
[25] = Inhibition of RTK/PI3K/AKT/mTOR signaling in human U87 cells assessed as up regulation of retinoic acid receptor alpha gene expression at cytotoxic IC50 measured after 48 hrs relative to control; assay type: cell-based; details: U-87MG ATCC
[26] = Inhibition of RTK/PI3K/AKT/mTOR signaling in human U87 cells assessed as up regulation of QSOX2 gene expression at cytotoxic IC50 measured after 48 hrs relative to control; assay type: cell-based; details: U-87MG ATCC; how it was run: as §2

CC(=O)C(=NNc1ccccc1C#N)C(C)=O
log2FC [1]: -1.06 | log2FC [2]: 0.32 | log2FC [3]: -1.06 | log2FC [4]: 0.53 | log2FC [5]: 0.553 | log2FC [6]: 2.89 | log2FC [7]: 0.661 | fold change (FC) [8]: 1.714 | log2FC [9]: 0.839 | log2FC [10]: 0.896 | fold change (FC) [11]: 1.499 | log2FC [12]: -3.745 | log2FC [13]: -1 | fold change (FC) [14]: 2.018 | Activity [15]: Active | log2FC [16]: -0.615 | log2FC [17]: 0.946 | log2FC [18]: 0.578 | log2FC [19]: 0.818 | fold change (FC) [20]: 2.408 | Activity [21]: < 20% | Activity [22]: Tde | log2FC [23]: -0.753 | log2FC [24]: 1.26 | log2FC [25]: 1.04 | log2FC [26]: 0.599
